Measured values taken from ChEMBL document CHEMBL1152325, “Antioxidant and anticholinesterase activity evaluation of ent-kaurane diterpenoids from Sideritis arguta” (J Nat Prod, 2009).
pIC50: −log10 of the molar value.

Columns and labels:
Cholinesterase = Cholinesterase (Homo sapiens, UniProt P06276); test: Inhibition of BChE by spectrophotometry
[1] = test system: Radical scavenging activity; test: Antioxidant activity assessed as DPPH radical scavenging activity; format: functional; details: for pIC50: read-out: IC50
Summary of the method: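 DPPH free-radical scavenging by the Blois method on extracts and diterpenoids. Tested at four concentrations in triplicate analyses, given as mean ± SD. Results expressed as IC50 (µg/mL).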

[2] = Antioxidant activity assessed as superoxide radical scavenging activity by phenazin methosulphate-NADH-NBT assay; format: functional; details: for pIC50: read-out: IC50
Summary of the method: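 Superoxide-anion scavenging by the NADH-PMS-NBT method after Liu et al. Extracts and diterpenoids were tested at four concentrations in triplicate, as mean ± SD. IC50 reported in µg/mL.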

Acetylcholinesterase = Acetylcholinesterase (Homo sapiens, UniProt P22303); test: Inhibition of AChE by spectrophotometry; details: for pIC50: read-out: IC50
[3] = Antioxidant activity against beta-carotene and linoleic acid assessed as inhibition of bleaching of beta-carotene; format: functional; details: for pIC50: read-out: IC50
Summary of the method: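 β-Carotene–linoleic acid model system on extracts and isolated diterpenoids. Bleaching inhibition was measured at four concentrations in triplicate, reported as mean ± SD. IC50 in µg/mL.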

Cholinesterase, sequence (P06276 whole entry): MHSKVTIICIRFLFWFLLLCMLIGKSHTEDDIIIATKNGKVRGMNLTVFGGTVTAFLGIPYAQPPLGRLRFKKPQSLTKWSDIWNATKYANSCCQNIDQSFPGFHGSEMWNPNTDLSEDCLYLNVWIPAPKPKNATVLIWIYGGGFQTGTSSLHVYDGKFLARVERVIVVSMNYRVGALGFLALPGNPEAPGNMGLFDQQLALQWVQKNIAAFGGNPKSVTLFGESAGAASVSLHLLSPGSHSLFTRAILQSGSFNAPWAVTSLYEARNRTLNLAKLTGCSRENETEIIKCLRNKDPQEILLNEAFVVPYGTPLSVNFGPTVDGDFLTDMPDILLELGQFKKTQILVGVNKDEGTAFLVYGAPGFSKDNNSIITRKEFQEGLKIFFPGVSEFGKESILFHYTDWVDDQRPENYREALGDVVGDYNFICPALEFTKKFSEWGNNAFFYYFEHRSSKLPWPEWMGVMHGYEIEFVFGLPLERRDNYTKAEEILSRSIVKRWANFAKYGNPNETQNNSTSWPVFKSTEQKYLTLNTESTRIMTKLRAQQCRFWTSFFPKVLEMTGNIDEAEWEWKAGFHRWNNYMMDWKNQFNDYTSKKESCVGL
Acetylcholinesterase, sequence (P22303 whole entry): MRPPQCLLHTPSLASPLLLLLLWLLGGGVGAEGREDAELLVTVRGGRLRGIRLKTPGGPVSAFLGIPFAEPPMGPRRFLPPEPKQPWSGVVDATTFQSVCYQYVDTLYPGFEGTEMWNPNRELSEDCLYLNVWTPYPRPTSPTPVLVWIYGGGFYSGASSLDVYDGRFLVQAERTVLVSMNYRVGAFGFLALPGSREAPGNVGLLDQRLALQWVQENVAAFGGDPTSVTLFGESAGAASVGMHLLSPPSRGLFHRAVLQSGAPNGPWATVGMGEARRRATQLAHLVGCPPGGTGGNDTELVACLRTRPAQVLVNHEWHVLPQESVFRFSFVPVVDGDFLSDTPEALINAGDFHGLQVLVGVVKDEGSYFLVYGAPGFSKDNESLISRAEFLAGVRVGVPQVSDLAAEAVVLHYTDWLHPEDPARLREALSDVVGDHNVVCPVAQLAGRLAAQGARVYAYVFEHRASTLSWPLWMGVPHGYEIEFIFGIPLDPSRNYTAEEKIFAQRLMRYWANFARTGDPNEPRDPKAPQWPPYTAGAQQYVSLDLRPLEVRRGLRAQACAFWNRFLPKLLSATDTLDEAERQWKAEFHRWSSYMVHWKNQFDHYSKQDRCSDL

Row | Molecule | pIC50 (Cholinesterase) | IC50 [1] | IC50 [2] | pIC50 (Acetylcholinesterase) | IC50 [3] [µg/mL] | pIC50 [2] | pIC50 [1] | IC50 (Acetylcholinesterase) | pIC50 [3]
1 | C=C1C[C@]23C[C@H]1CC[C@H]2[C@]1(C)CCC[C@](C)(CO)[C@@H]1C[C@@H]3O | 4.68 | Not Active | Not Active | 4.64 | 43.1 |  |  |  | 
2 | Cc1c(C)c2c(c(C)c1O)CC[C@@](C)(CCC[C@H](C)CCC[C@H](C)CCCC(C)C)O2 [ALPHA-TOCOPHEROL] |  | 12.26 µg/mL |  |  | 2.1 |  |  |  | 
3 | COc1ccc(O)c(C(C)(C)C)c1.COc1ccc(O)cc1C(C)(C)C [BUTYLATED HYDROXYANISOLE] |  | 5.88 µg/mL |  |  | 1.5 | 4.57 |  |  | 
4 | Cc1cc(C(C)(C)C)c(O)c(C(C)(C)C)c1 [BUTYLATED HYDROXYTOLUENE] |  | 66.73 µg/mL |  |  | 1.3 |  |  |  | 
5 | CC(=O)OC[C@@]1(C)CCC[C@]2(C)[C@H]1C[C@H](OC(C)=O)[C@@]13C[C@@H](CC[C@@H]21)[C@](C)(O)C3 [DIACETYLDISTANOL] | 3.75 |  |  |  |  | < 3.70 | < 3.70 | Not Active | < 3.70
6 | C=C1[C@@H]2CC[C@H]3[C@]4(C)CCC[C@](C)(CO)[C@@H]4C[C@H](O)[C@]3(C2)[C@@H]1O [EUBOTRIOL] | 4.01 |  |  |  |  | < 3.70 | < 3.70 | Not Active | < 3.70
7 | C[C@]1(CO)CCC[C@]2(C)[C@H]1C[C@H](O)[C@@]13C[C@@H](CC[C@@H]21)[C@]1(C)O[C@@H]13 [SIDEROXOL] | 4.60 |  |  | 4.84 |  | < 3.70 | < 3.70 |  | < 3.70
8 | EUBOL | 4.63 |  |  |  |  | < 3.70 | < 3.70 | Not Active | < 3.70
9 | ent-7alpha-acetoxy-15alpha,18-dihydroxykaur-16-ene | < 3.70 |  |  | < 3.70 |  | < 3.70 | < 3.70 |  | < 3.70
